Data from ChEMBL document CHEMBL1811846, “Synthesis and biological activity of naphthyl-substituted (B-ring) benzophenone derivatives as novel non-nucleoside HIV-1 reverse transcriptase inhibitors” (Bioorg Med Chem, 2011).

How the values were obtained:
[1] = system: Human immunodeficiency virus 1; test: Antiviral activity against wild-type HIV1 3B infected in human C8166 cells assessed as protection against virus-induced cytopathogenicity after 3 days by measuring syncytia under inverted microscope; assay type: functional, organism-based; details: Human immunodeficiency virus 1, 3B, C8166, 72 h
In short: (§1)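 C8166 cells at 4 × 10⁵/mL infected at M.O.I. 0.06 in the presence of serial compound concentrations, with AZT and GW678248 as drug controls. After 3 days of culture, syncytia (multinucleated giant cells) counted under an inverted microscope. EC₅₀ is the concentration blocking syncytium formation by 50%.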

[2] = system: Human immunodeficiency virus 1; test: Antiviral activity against HIV1 A17 expressing reverse transcriptase K103N/Y181C double mutant infected in human C8166 cells assessed as protection against virus-induced cytopathogenicity after 3 days by measuring syncytia under inverted microscope; assay type: functional, organism-based; details: Human immunodeficiency virus 1, A17, C8166, 72 h
In short: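 C8166 cells (4 × 10⁵/mL) infected with HIV-1 A17 at MOI 0.06 in the presence of various compound concentrations. AZT and GW678248 served as drug controls. After 3 days of culture, syncytia (multinucleated giant cells) were scored under an inverted microscope. EC₅₀ was calculated as the concentration blocking syncytium formation by 50%.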

[3] = Cytotoxicity against human C8166 cells by MTT colorimetric assay; assay type: cell-based
In short: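 Uninfected C8166 cells exposed to compounds; viability read by MTT colorimetric assay at absorbance 570/630 nm. CC₅₀ is the concentration reducing viability by 50%.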

[4] = Selectivity index, ratio of CC50 for human C8166 cells to EC50 for HIV1 3B infected in human C8166 cells; assay type: toxicity, cell-based; details: HIV-1 3B infected C8166 cells, read-out: Ratio CC50/EC50
In short: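 Calculated as CC₅₀ (MTT viability of uninfected C8166 cells) divided by EC₅₀ against HIV-1 IIIB (syncytium scoring in C8166 cells, M.O.I. 0.06, 3 days).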

[5] = system: Human immunodeficiency virus 2; test: Antiviral activity against HIV-2 ROD infected in human C8166 cells assessed as protection against viral cytopathogenicity after 3 days by measuring syncytia under inverted microscope; assay type: functional, organism-based; details: Human immunodeficiency virus 2, ISOLATE ROD, C8166, 72 h; in short: as §1

Row | SMILES | EC50 [1] [µM] | EC50 [2] [µM] | CC50 [3] [µM] | selectivity ratio [4] | EC50 [5] [µM]
1 | Cc1cc(S(N)(=O)=O)ccc1NC(=O)COc1ccc2ccccc2c1C(=O)c1ccccc1 | 0.0527 | 9.6 | 33.8 | 642 | 
2 | Cc1cccc(C(=O)c2c(OCC(=O)Nc3ccc(S(N)(=O)=O)cc3C)ccc3ccccc23)c1 | 0.0135 | 2.4 | 40.4 | 2990 | 28.3
3 | Cc1cc(S(N)(=O)=O)ccc1NC(=O)COc1ccc2ccccc2c1C(=O)c1cccc(Cl)c1 | 0.0338 | 9.5 | 37.4 | 1110 | 34.5
4 | Cc1cc(C)cc(C(=O)c2c(OCC(=O)Nc3ccc(S(N)(=O)=O)cc3C)ccc3ccccc23)c1 | 0.0078 | 8.4 | 39.1 | 5040 | 45.4
5 | Cc1ccc(C)c(C(=O)c2c(OCC(=O)Nc3ccc(S(N)(=O)=O)cc3C)ccc3ccccc23)c1 | 0.0116 | 7.6 | 47.5 | 4090 | 30.3
6 | Cc1ccc(C(=O)c2c(OCC(=O)Nc3ccc(S(N)(=O)=O)cc3C)ccc3ccccc23)c(C)c1 | 0.139 | 7.9 | 25.5 | 183 | 
7 | Cc1ccc(C(=O)c2c(OCC(=O)Nc3ccc(S(N)(=O)=O)cc3C)ccc3ccccc23)cc1C | 0.609 | 12.3 | 33 | 54.2 | 
8 | Cc1cc(S(N)(=O)=O)ccc1NC(=O)COc1ccc2ccccc2c1C(=O)c1cc(Cl)cc(Br)c1 | 0.0271 | 7.5 | 36.6 | 1350 | 
9 | Cc1cc(S(N)(=O)=O)ccc1NC(=O)COc1ccc2ccccc2c1C(=O)c1cc(Cl)cc(C#N)c1 | 0.0048 | 2.1 | 49.4 | 10300 | 23.6
10 | Cc1cc(S(N)(=O)=O)ccc1NC(=O)COc1ccc2cc(Br)ccc2c1C(=O)c1ccccc1 | 4.61 | 25.8 | 29.2 | 6.3 | 27.7
11 | Cc1cccc(C(=O)c2c(OCC(=O)Nc3ccc(S(N)(=O)=O)cc3C)ccc3cc(Br)ccc23)c1 | 2.3 | 3.4 | 6.8 | 2.9 | 
12 | Cc1cc(S(N)(=O)=O)ccc1NC(=O)COc1ccc2cc(Br)ccc2c1C(=O)c1cccc(Cl)c1 | 1.67 | 3.9 | 6.8 | 4.1 | 
13 | Cc1cc(S(N)(=O)=O)ccc1NC(=O)COc1ccc2cc(Br)ccc2c1C(=O)c1cccc(F)c1 | 9.17 | 9.7 | 24.5 | 2.7 | 6
14 | Cc1cc(C)cc(C(=O)c2c(OCC(=O)Nc3ccc(S(N)(=O)=O)cc3C)ccc3cc(Br)ccc23)c1 | 4.42 | 7.8 | 31 | 7 | 29.8
15 | Cc1ccc(C(=O)c2c(OCC(=O)Nc3ccc(S(N)(=O)=O)cc3C)ccc3cc(Br)ccc23)c(C)c1 | 23.6 | 33.1 | 61.4 | 2.6 | 
16 | Cc1ccc(C)c(C(=O)c2c(OCC(=O)Nc3ccc(S(N)(=O)=O)cc3C)ccc3cc(Br)ccc23)c1 | 2.64 | 20.7 | 14 | 5.3 | 
17 | Cc1ccc(C(=O)c2c(OCC(=O)Nc3ccc(S(N)(=O)=O)cc3C)ccc3cc(Br)ccc23)cc1C | 31.9 | 28.2 | 85.2 | 2.7 | 
18 | Cc1cc(S(N)(=O)=O)ccc1NC(=O)COc1ccc2cc(Br)ccc2c1C(=O)c1cc(Cl)cc(Br)c1 | 7.57 | 10.2 | 28.5 | 3.8 | 11.1
19 | Cc1cccc(C(=O)c2c(OCC(=O)Nc3ccc(S(N)(=O)=O)cc3C)ccc3cc(C#N)ccc23)c1 | 0.791 | 10.4 | 15.2 | 19.2 | 
20 | Cc1cc(S(N)(=O)=O)ccc1NC(=O)COc1ccc2cc(C#N)ccc2c1C(=O)c1cccc(Cl)c1 | 2.05 | 20.6 | > 374 | > 183 | 
21 | Cc1ccc(C(=O)c2c(OCC(=O)Nc3ccc(S(N)(=O)=O)cc3C)ccc3cc(C#N)ccc23)cc1C | 86.3 | 97.3 | > 379 | > 4.4 | 
22 | Cc1cc(C)cc(C(=O)c2c(OCC(=O)Nc3ccc(S(N)(=O)=O)cc3C)ccc3cc(C#N)ccc23)c1 | 1.78 | 16.3 | 128 | 72 | 
23 | Cc1cc(S(N)(=O)=O)ccc1NC(=O)COc1ccc(Cl)cc1C(=O)c1cc(Cl)cc(C#N)c1 |  | 0.0014 | > 387 | > 563000 | 2.1
24 | Cc1cn([C@H]2C[C@H](N=[N+]=[N-])[C@@H](CO)O2)c(=O)[nH]c1=O [ZIDOVUDINE] |  | 0.023 | 5400 | 422000 | 0.039
